Data on one molecule can be found in ChEMBL document CHEMBL4052792, “3-Hydroxykynurenine, a Tryptophan Metabolite Generated during the Infection, Is Active Against Trypanosoma cruzi” (ACS Med Chem Lett, 2017).

SMILES strings stand for the structures. Active and inactive are the calls of the source. The rule behind the calls is not given here.

The test system of series [1] is Trypanosoma cruzi. As to the kind of experiment: Trypanocidal activity against Trypanosoma cruzi Tulahuen amastigotes infected in BALB/C mouse bone marrow derived macrophages assessed as decrease in intracellular parasite growth after 72 hrs by immunofluorescence assay. The series is classed as functional, cell-based. In a few lines:
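Macrophages were infected with trypomastigotes and treated with 3-HK for 24 h. Immunofluorescence counts were made at 72 h post-infection. Intracellular parasites per 200 cells were expressed relative to medium-treated cultures, and infected cells were counted among 200 macrophages. Data are means ± SD of four independent experiments.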

Series [2] relates to Trypanosoma cruzi. As to the kind of experiment: Trypanocidal activity against Trypanosoma cruzi Tulahuen amastigotes infected in BALB/C mouse bone marrow derived macrophages assessed as endocytic index at 0.2 uM treated for 24 hrs followed by compound washout measured after 48 hrs by immunofluorescence assay (reference value: 213.66 +/- 58.79). The series is classed as functional.

For series [3], the system named is Trypanosoma cruzi. As to the kind of experiment: Trypanocidal activity against Trypanosoma cruzi Tulahuen trypomastigotes assessed as increase in parasite death up to 72 hrs by trypan blue assay. The series is classed as functional. In a few lines: (§1)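 Bloodstream trypomastigotes were incubated at 37 °C in culture medium alone or with increasing doses for 24, 48 and 72 h. Parasite death was scored as percentage by trypan blue exclusion. Results are means ± SD of three independent experiments.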

The test system of series [4] is Trypanosoma cruzi. The series can be described thus: Trypanocidal activity against Trypanosoma cruzi Tulahuen amastigotes infected in BALB/C mouse bone marrow derived macrophages assessed as endocytic index at 2 uM treated for 24 hrs followed by compound washout measured after 48 hrs by immunofluorescence assay (reference value: 213.66 +/- 58.79). The series is classed as functional.

Series [5] is described as follows: Induction of apoptosis in BALB/C mouse BMDM assessed as cells with hypodiploid DNA content at 2 uM after 24 hrs by FITC/propidium iodide staining based flow cytometric analysis (reference value: 29.9%). The series is classed as functional. (In general: A flow cytometer gives signals particle by particle.)
The test system of series [6] is Trypanosoma cruzi. As to the kind of experiment: Trypanocidal activity against Trypanosoma cruzi Tulahuen amastigotes infected in BALB/C mouse bone marrow derived macrophages assessed as reduction in endocytic index at 0.2 uM after 72 hrs by immunofluorescence assay relative to control. The series is classed as functional.
Series [7] relates to Trypanosoma cruzi. The series can be described thus: Trypanostatic activity against Trypanosoma cruzi Tulahuen amastigotes infected in BALB/C mouse bone marrow derived macrophages assessed as formation of low electrodense structures in parasite cytoplasm at 20 uM after 24 hrs by transmission electron microscopic analysis. The series is classed as functional. In a few lines: (§2)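 Bone marrow-derived macrophages were infected for 24 h, then exposed to 20 μM for 24 h or left untreated. Intracellular amastigote ultrastructure was examined by transmission electron microscopy, covering mitochondrion, nucleus, kinetoplast, flagellum, flagellar pocket, subpellicular microtubules and cytoplasmic structures.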

The subject of the next series is Jurkat. The series can be described thus: Cytotoxicity against human Jurkat cells assessed as reduction in cell viability at 1200 to 2000 uM after 48 hrs by trypan blue exclusion assay. The series is classed as cell-based. In a few lines:
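Human PBMC and Jurkat cells were treated for 48 h with a range of 3-HK concentrations or left untreated. Viable cells were counted under light microscopy by trypan blue exclusion. Data are means ± SD of four independent experiments.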

Series [8] can be described thus: Induction of apoptosis in BALB/C mouse BMDM assessed as cells with hypodiploid DNA content at 20 uM after 24 hrs by FITC/propidium iodide staining based flow cytometric analysis (reference value: 29.9%). The series is classed as functional.
For series [9], the system named is Trypanosoma cruzi. The series can be described thus: Trypanocidal activity against Trypanosoma cruzi Tulahuen trypomastigotes assessed as reduction in parasites after 24 to 48 hrs by trypan blue assay. The series is classed as functional. In a few lines: as §1
The test system of series [10] is Trypanosoma cruzi. As to the kind of experiment: Trypanocidal activity against Trypanosoma cruzi Tulahuen amastigotes infected in BALB/C mouse bone marrow derived macrophages assessed as endocytic index at 400 uM treated for 24 hrs followed by compound washout measured after 48 hrs by immunofluorescence assay (reference value: 213.66 +/- 58.79). The series is classed as functional.

Series [11] relates to Trypanosoma cruzi. As to the kind of experiment: Trypanocidal activity against Trypanosoma cruzi Tulahuen amastigotes infected in BALB/C mouse bone marrow derived macrophages assessed as parasite infected macrophages at 2000 uM treated for 24 hrs followed by compound washout measured after 48 hrs by immunofluorescence assay (reference value: 26.84 +/- 7.81%). The series is classed as functional.

For series [12], the system named is Trypanosoma cruzi. As to the kind of experiment: Trypanostatic activity against Trypanosoma cruzi Tulahuen amastigotes infected in BALB/C mouse bone marrow derived macrophages assessed as kinetoplast structure disorganization at 20 uM after 24 hrs by transmission electron microscopic analysis. The series is classed as functional. In short, it runs like this: as §2

A word on the inhibition: it is the drop in the measured response relative to a control, in per cent. One may read the IC50 as the concentration needed to halve the response being measured.

Turning to `Nc1c(O)cccc1C(=O)C[C@H](N)C(=O)O`, the Activity entry is “Dose-dependent effect” in the series on Trypanosoma cruzi [1]; 67.61 in the series with Trypanosoma cruzi [2]; “Dose-dependent effect” in the series on Trypanosoma cruzi [3]; 60.59 in the series on Trypanosoma cruzi [4]; 28.2% in series [5]; “Toxic” with Jurkat. The Activity in series [8] came to 25.9%; with Trypanosoma cruzi [10], 89.81; in the series on Trypanosoma cruzi [11] it was 16.31%. Further, the inhibition at 0.2 µM in the series on Trypanosoma cruzi [6] amounted to 68%. Besides, the result with Trypanosoma cruzi [7] and with Trypanosoma cruzi [12] was Active. The IC50 with Trypanosoma cruzi [9] lay in the range of 200 to 1200 µM.
